The values below come from ChEMBL document CHEMBL4024793, “Development of Stem-Cell-Mobilizing Agents Targeting CXCR4 Receptor for Peripheral Blood Stem Cell Transplantation and Beyond” (J Med Chem, 2018).

For series [1], the target named is Voltage-dependent N-type calcium channel subunit alpha-1B (Rattus norvegicus) (UniProt Q02294). Nature of the series: Displacement of [125I]omega-conotoxin GVIA from rat brain Cav2.2 at 10 uM after 30 mins by scintillation counting.
The subject of series [2] is Rattus norvegicus. Briefly: Hepatotoxicity in Sprague-Dawley rat assessed as effect on liver color at 50 mg/kg/day, sc administered for 14 days relative to control. The class given is toxicity, organism-based. The note with it: in vivo, 336 h. Put shortly:
(§1)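 Non-GLP 14-day repeated-dose study in SD rats given 50 mg/kg/day SC. Major organs (liver, kidney, lung, heart) compared with vehicle for size, weight and colour. Blood analysed for hematological and biochemical parameters.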

The target in the next series is Cytochrome P450 3A4 (Homo sapiens, UniProt P08684). Briefly: Inhibition of human liver microsomal CYP3A4. The class given is ADME.
Cytochrome P450 3A4, sequence (P08684 whole entry): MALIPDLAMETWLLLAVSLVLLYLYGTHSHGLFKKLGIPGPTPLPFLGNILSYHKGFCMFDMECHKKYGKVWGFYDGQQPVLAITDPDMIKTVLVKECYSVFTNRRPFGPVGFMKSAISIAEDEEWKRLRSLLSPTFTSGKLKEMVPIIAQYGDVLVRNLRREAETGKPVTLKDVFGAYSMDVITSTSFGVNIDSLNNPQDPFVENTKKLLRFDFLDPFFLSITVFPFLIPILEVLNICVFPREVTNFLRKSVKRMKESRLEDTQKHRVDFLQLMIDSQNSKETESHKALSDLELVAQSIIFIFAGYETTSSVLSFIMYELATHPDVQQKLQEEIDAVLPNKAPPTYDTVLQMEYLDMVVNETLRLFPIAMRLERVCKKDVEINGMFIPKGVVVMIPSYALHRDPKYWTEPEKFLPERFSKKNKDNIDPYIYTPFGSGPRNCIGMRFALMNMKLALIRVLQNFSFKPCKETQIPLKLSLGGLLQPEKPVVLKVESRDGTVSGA
The target in series [3] is C-X-C chemokine receptor type 2 (Homo sapiens) (UniProt P25025). Briefly: Antagonist activity at human CXCR2 expressed in CHOK1 cells assessed as inhibition of interleukin-8-induced cAMP accumulation at 10 uM preincubated for 30 mins followed agonist addition measured after 30 to 60 mins. The class given is functional, cell-based. The method in brief:
(§2)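 GPCR cAMP assay with a single test concentration of 10 μM; result expressed as percentage inhibition for each chemokine receptor.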

The next series concerns Mus musculus. Briefly: Induction hematopoietic stem cell mobilization in C57BL/6 mouse assessed as increase in CXCR4+ cells in blood at 35 mg/kg, sc measured after 2 hrs by APC-conjugated anti-CXCR4-staining based flow cytometry relative to vehicle control. The class given is functional. The method in brief:
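Male C57BL/6 mice, 8–10 weeks old, received SC doses escalating through 1, 6, 20, 35 and 50 mg/kg. Blood was drawn 2 h after dosing and labelled with APC-conjugated anti-CXCR4 (clone 2B11). CXCR4⁺ cells were counted by flow cytometry, at least 60,000 events per point. Mean ± SEM, n = 3 per group, t test against vehicle.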

Series [4] has as its system Rattus norvegicus. Nature of the series: Toxicity in Sprague-Dawley rat assessed as effect on hematology parameters at 50 mg/kg/day, sc administered for 14 days relative to control. The class given is organism-based. As to conditions: in vivo, 336 h. Put shortly:
as §1

For series [5], the target named is Chemokine XC receptor 1 (Homo sapiens) (UniProt P46094). Briefly: Antagonist activity at human XCR1 expressed in CHOK1 cells assessed as inhibition of lymphotactin-induced cAMP accumulation at 10 uM preincubated for 30 mins followed agonist addition measured after 30 to 60 mins. The class given is functional, cell-based. Put shortly:
as §2

Molecules are shown by their SMILES.

C-X-C chemokine receptor type 2 (Homo sapiens), sequence (P25025 whole entry): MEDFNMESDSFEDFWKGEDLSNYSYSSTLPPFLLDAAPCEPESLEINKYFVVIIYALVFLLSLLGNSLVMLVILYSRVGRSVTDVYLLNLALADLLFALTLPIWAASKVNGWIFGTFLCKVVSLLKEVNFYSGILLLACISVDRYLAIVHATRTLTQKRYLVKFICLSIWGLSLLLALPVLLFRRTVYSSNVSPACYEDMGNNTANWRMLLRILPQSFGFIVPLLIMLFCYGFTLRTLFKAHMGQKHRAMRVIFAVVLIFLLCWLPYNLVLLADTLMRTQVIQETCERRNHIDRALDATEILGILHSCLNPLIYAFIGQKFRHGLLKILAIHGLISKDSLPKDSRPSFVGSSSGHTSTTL
Chemokine XC receptor 1 (Homo sapiens), sequence (P46094 whole entry): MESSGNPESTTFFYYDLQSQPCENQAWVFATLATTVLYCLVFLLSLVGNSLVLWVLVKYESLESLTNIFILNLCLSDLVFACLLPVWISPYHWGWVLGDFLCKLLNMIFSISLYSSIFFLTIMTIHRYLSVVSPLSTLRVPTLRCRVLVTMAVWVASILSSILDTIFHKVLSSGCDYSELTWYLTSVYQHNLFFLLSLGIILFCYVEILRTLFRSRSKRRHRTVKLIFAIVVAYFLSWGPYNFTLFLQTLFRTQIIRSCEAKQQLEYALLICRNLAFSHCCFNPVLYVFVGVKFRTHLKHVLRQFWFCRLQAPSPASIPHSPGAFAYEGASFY
Voltage-dependent N-type calcium channel subunit alpha-1B (Rattus norvegicus), sequence (Q02294 whole entry, looked up): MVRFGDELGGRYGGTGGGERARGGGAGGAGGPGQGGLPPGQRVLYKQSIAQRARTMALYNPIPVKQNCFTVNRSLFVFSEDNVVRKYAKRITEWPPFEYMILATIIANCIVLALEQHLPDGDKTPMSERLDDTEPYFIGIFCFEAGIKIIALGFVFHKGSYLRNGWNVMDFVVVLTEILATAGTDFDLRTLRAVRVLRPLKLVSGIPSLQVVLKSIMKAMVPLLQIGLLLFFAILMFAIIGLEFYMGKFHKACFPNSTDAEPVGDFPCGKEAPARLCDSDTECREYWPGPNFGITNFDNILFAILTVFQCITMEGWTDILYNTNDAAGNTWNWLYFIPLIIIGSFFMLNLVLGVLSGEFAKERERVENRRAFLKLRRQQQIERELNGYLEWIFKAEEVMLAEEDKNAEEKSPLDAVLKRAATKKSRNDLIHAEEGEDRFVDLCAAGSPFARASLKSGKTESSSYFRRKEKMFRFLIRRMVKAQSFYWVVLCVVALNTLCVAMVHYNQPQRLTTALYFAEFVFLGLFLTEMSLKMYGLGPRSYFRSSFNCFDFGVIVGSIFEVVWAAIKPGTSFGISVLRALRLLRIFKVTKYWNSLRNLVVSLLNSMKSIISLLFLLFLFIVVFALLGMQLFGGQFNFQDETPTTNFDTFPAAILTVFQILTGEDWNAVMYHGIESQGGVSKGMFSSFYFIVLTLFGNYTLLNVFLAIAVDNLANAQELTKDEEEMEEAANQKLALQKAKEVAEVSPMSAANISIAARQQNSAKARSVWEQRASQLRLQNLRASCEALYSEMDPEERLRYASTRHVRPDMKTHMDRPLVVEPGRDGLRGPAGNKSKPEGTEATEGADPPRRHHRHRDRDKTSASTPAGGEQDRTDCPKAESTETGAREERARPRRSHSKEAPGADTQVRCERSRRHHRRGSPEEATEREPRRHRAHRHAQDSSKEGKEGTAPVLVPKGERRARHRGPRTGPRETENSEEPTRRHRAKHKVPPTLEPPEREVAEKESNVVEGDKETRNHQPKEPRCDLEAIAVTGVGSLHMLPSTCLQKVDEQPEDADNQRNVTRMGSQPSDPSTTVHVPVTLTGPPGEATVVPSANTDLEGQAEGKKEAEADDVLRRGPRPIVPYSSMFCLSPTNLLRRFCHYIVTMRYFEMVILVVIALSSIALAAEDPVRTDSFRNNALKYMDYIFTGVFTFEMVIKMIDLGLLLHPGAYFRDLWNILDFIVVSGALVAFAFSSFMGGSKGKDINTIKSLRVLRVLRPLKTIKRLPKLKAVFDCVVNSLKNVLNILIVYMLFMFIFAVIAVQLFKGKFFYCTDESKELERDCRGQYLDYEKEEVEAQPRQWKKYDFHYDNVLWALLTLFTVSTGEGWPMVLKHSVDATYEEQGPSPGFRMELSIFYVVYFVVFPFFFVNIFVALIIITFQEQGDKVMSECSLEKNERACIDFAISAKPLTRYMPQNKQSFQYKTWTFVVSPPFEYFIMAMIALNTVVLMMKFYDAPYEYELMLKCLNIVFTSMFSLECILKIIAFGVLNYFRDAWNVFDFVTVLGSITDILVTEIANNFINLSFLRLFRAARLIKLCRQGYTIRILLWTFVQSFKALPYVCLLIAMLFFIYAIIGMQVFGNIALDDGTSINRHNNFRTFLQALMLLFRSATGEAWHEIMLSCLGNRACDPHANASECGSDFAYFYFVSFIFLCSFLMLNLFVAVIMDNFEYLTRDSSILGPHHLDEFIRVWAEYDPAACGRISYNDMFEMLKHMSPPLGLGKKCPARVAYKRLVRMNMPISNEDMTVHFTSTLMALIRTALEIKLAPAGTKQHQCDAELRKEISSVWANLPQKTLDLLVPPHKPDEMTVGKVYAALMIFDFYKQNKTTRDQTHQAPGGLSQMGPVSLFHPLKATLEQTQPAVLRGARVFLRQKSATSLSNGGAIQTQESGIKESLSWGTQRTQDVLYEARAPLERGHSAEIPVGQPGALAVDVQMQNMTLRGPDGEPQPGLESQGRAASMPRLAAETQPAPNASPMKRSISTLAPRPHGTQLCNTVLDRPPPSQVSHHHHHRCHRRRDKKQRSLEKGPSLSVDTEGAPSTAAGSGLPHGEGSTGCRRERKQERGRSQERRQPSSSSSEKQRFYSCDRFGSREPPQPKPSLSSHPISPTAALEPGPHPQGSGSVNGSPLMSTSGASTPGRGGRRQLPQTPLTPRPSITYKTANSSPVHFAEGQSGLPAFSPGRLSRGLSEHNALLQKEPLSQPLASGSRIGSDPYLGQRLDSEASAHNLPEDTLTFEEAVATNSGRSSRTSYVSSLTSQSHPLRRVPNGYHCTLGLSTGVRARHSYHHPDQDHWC

Take `Cc1cc(NC2CCN(C(=O)CCNCC(=O)O)CC2)nc(NCc2cn(CCCNCCCNC3CCCCC3)nn2)n1`: in series [1], the inhibition amounted to 73%. Further, the Activity entry in the series on Rattus norvegicus [2] and with Rattus norvegicus [4] was “Non-Toxic” in each case. This compound had a concentration for half-maximal inhibition (IC50) against Cytochrome P450 3A4 greater than 100 µM. Further, the Efficacy was 0.5% in series [3] and -2.8% in series [5]. Besides, in the series on Mus musculus, the “fold change (FC)” value worked out at 3.
